High-throughput results: PubChem, several laboratories
HUVEC prolif 384 – inhibitors of HUVEC proliferation, primary screen, cell-based, 384-well. CellTiter-Glo luminescence, 72 h; active compounds read low. viability, % at 10 µM (by protocol). actives 1.1% (n = 86,000). AID 648, 2007;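 active means viability at or below 30%; inactive means viability above 30%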;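 further: 100% = median luminescence of DMSO-only cell control wells on each plate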
Jurkat viability – cytotoxicity toward Jurkat T cells, primary screen, cytotoxicity control, cell-based, Jurkat E6.1, 60K MLSMR library | Jurkat E6.1 viability, ATP luminescence, 48 h | inhibition, % at 4 µM | actives 1.2% (n = 56,000);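 active means inhibition above the mean inhibition of all tested compounds plus 3 SD, cut at about 28% in these data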
H69AR inhibit – proliferation blockers of H69AR lung cancer cells, primary screen, cell-based, human, 86K library | H69AR lung tumor viability, ATP luminescence, 72 h; active compounds read low | viability, % at 10 µM | actives 6% (n = 85,000) | AID 598, 2007;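 active means viability at or below 40%; inactive means viability above 40%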;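 further: multidrug resistant small cell line overexpressing MRP-1 efflux transporter; 100% = mean luminescence of untreated control wells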
Ecoli WT expand – growth inhibitors of wild-type E. coli, primary screen, strain BW25113, expanded library, OD600 | OD600 absorbance | actives 0.15% (n = 98,000) | growth inhibition, % at 100 µM;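 active means growth inhibition above about 50% at one test dose, limit read from the data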;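 further: growth measured after 20 h incubation at 37 °C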
Fibroblast inh – antiproliferative effect on LL 47 fibroblasts – human, LL 47 cells, CellTiter-Glo luminescence, primary screen. actives 1.1% (n = 85,000). LL 47 human lung fibroblast viability, ATP luminescence; active compounds read low. viability, % at 10 µM;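 active means viability at or below 50% in the single dose screen; inactive means viability above 50%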;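 further: compound exposure lasted 72 h before the ATP readout; 100% = median luminescence of untreated cell-only wells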
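Benchmarks: Cell-only wells, no compound | Test system: LL 47 human lung fibroblasts, passage 12 or lower | Input: 1,150 cells/well | Measured by: CellTiter-Glo luminescence measuring cellular ATP | Medium: IMEM, 15% FBS supplement | Schedule: Overnight attachment after seeding, then 72 h compound exposure at 37 °C | Doses: Compound addition at 0.1% DMSO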
Ecoli tolC – growth inhibitors of E. coli tolC mutant, primary screen, strain BW25113 ΔtolC::kan, 384-well; OD615; growth inhibition, % at 10 µM (by protocol); actives 2.2% (n = 65,000);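 active means growth inhibition at or above a cutoff equal to the mean over every tested compound plus 3 SD, cut at about 60% in these data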;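 further: growth measured after 20 h incubation at 37 °C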
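Material: E. coli BW25113 ΔtolC::kan, tolC deletion mutant strain. Measure: percent growth inhibition. Schedule: 37 °C, 20 h exposure. Doses: single-point testing at 10 µM. Signal: A615 absorbance measurement. Buffer or medium: kanamycin-containing LB broth (50 µg/mL).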
* = called active by the depositor; nt = no result given. Rows were chosen to be rich in hits. Some 6.4% of all compounds tested hit in one or more screens of this group.

SMILES | HUVEC prolif 384 | Jurkat viability | H69AR inhibit | Ecoli WT expand | Fibroblast inh | Ecoli tolC
O=C1COc2ccc(C(=O)c3ccccc3C(=O)NCc3ccccc3)cc2N1 | 109 | nt | 112 | 9 | 96 | nt
CCN(CC)CCNC(=O)c1cn(CC)c2ccc(S(=O)(=O)N(C)C)cc2c1=O | 100 | 0 | 92 | 4 | 91 | -3
Cn1c(C(=O)Nc2ccc3c(c2)OCO3)cc2c(=O)n(C)c3ccccc3c21 | 72 | -3 | 31* | 3 | 57 | -2
Cc1cc(C)cc(NC(=O)CCC(=O)Nc2cc(C)on2)c1 | 97 | nt | 100 | nt | 92 | nt
CN(C(=O)Nc1ccc(Cl)cc1Cl)[C@H]1c2cc(Br)ccc2OC[C@H]1CO | nt | nt | nt | -11 | nt | nt
CC(=O)OC1COC(N2CCc3cc([N+](=O)[O-])ccc32)C(OC(C)=O)C1OC(C)=O (stereo not drawn) | nt | nt | nt | -3 | nt | nt
Cc1cc(C)nc(NC(=O)CSc2nc3ccccc3s2)n1 | 86 | nt | 91 | -4 | 89 | nt
OC[C@H]1O[C@@H](n2cnc3c(NC4CCCC4)ncnc32)[C@H](O)[C@@H]1O | 73 | nt | 75 | nt | 98 | -7
Cc1ccccc1CS(=O)(=O)c1nnc([C@H](Cc2ccccc2)NC(=O)OC(C)(C)C)o1 | 62 | nt | 1.2* | 9 | 5.5* | nt
CCCCN(NC(C)=O)c1nc(Cl)nc(NC(C)C)n1 | 97 | nt | 104 | -5 | 100 | nt
CCOC(=O)Cn1c(=O)c2c(nc(N3CCOCC3)n2C)n(C)c1=O | 105 | nt | 68 | 0 | 99 | nt
CCn1c(SCC(=O)Nc2nccs2)nnc1-c1cc2cccc(OC)c2o1 | 109 | -1 | 96 | -12 | 106 | -18
O=C(NCc1ccc2c(c1)OCO2)c1cc(S(=O)(=O)N2CCCCC2)ccc1F | 97 | -2 | 95 | -4 | 101 | -1
CCN1C(=O)/C(=C2/Sc3ccc(OC)cc3N2C)SC1=Nc1cccc(O)c1 | 95 | 3 | 24* | -2 | 80 | -9
CCCCCOC(=O)Cn1c(=O)c2c(nc(N3CCOCC3)n2C)n(C)c1=O | 94 | nt | 35* | 3 | 96 | nt
CCN(CC)CCn1c(=N)n(CCOc2ccccc2)c2ccccc21 | 64 | nt | 10* | 6 | 33* | nt
Cc1nc(N2CCN(C)CC2)c2c(C)c(C(=O)Nc3ccc(C)c(F)c3)sc2n1 | 3.7* | nt | 49 | 9 | 43* | nt
CCCc1cc(=O)n2[nH]c(C)c(-c3ccccc3)c2n1 | 76 | 2 | 55 | -4 | 103 | 21
C=CCN(CCNP(=O)(OCC)OCC)CP(=O)(OCC)OCC | 93 | nt | 84 | 1 | 102 | nt
CCCCN(CCCC)S(=O)(=O)c1ccc(NC(=O)c2cccs2)cc1 | 78 | nt | 26* | -16 | 88 | nt
CC(C)Cn1c(-c2csc3c2CCCC3)n[nH]c1=S | nt | nt | nt | 7 | nt | nt
CCCCN(Cc1cc2cc(OC)ccc2[nH]c1=O)C(=O)COc1ccccc1 | 93 | -4 | 39* | nt | 104 | -16
CN(C)c1ccc2c(O)cc(=O)n(C)c2c1 | 95 | nt | 22* | 0 | 102 | 0
COc1ccc2[nH]c3c(=O)n(CCCCC(=O)NCCN4CCCC4)c(=S)[nH]c3c2c1 | 102 | -2 | 97 | 2 | 114 | 61*
O=C(COc1ccccc1)Nc1ccccc1N1CCN(c2ccccc2)CC1 | nt | -6 | nt | -2 | nt | -8
SMILES | HUVEC prolif 384 | Jurkat viability | H69AR inhibit | Ecoli WT expand | Fibroblast inh | Ecoli tolC
CCOC(=O)COc1ccc2nsnc2c1Cl | 99 | 9 | 84 | 12 | 115 | -9
O=C(N/N=C/C(Br)=C\c1ccccc1)c1n[nH]c2c1CCC2 | 22* | nt | 5.3* | -2 | 51 | nt
O=C(c1ccccc1CCc1ccccc1)N1CCN(c2ccccn2)CC1 | 102 | -1 | 69 | -3 | 86 | 79*
CN(c1ccc(Cl)cc1)c1cc(=O)n(C)c2ccccc12 | 51 | 16 | 44 | 11 | 90 | 31
Cc1ccc(N(CC(=O)Nc2ccc3c(c2)OCCO3)S(=O)(=O)c2c(C)noc2C)cc1 | 92 | -5 | 85 | -8 | 80 | 65*
CCN(CC)S(=O)(=O)c1cc([N+](=O)[O-])ccc1NNC(=O)Nc1ccc(Cl)c(Cl)c1 | 41 | nt | 2.9* | -6 | 43* | nt
Cc1cc(Cl)ccc1OCCCC(N)=O | 86 | -5 | 111 | 12 | 42* | 6
CCc1ccc(NC(=O)CSc2nnc(Cn3c(=O)sc4ccccc43)n2C)cc1 | 77 | -1 | 77 | -14 | 103 | -1
CCOC(=O)c1c(C)[nH]c(C(=O)OC/C(O)=C(\C#N)c2nc3ccccc3[nH]2)c1C | 9.2* | -3 | 57 | 7 | 112 | 6
Cc1ccccc1NCc1ccccc1O | 80 | 0 | 94 | 7 | 96 | -6
CO/N=C/c1cc([N+](=O)[O-])ccc1Sc1ccc(C)cc1 | nt | nt | nt | -4 | nt | nt
O=C(CN1CCN(C2CCCCC2)CC1)NCCC1=CCCCC1 | 89 | 5 | 76 | -1 | 95 | -15
CN1CCN(CCCNc2nc3ccccc3c3nc(-c4ccccc4)nn23)CC1 | 70 | -5 | 28* | nt | 67 | 18
COc1ccc(C(O)c2nc3ccccc3n2C)cc1OC (stereo not drawn) | 87 | 54* | 100 | -10 | 96 | -12
Cc1cccc(NC(=S)NNC(=O)CCn2cc(C)cn2)c1 | nt | nt | nt | 1 | nt | nt
O=C(c1ccco1)c1cn[nH]c1-c1ccc(Cl)cc1O | 102 | nt | 97 | 6 | 91 | 2
O=C(c1cc(C2CC2)nc2ccc(Br)cc12)N1N=C(C(F)F)CC1(O)C(F)F (stereo not drawn) | 29* | nt | 17* | nt | 54 | nt
Cc1ccc2[nH]c(C(=O)O)c(NC(=O)CN3CCN(c4cccc(C)c4C)CC3)c2c1 | 94 | -3 | 88 | -4 | 99 | 96*
O=C(CCN1C(=O)c2ccccc2C1=O)Nc1cccnc1 | 93 | nt | 107 | nt | 105 | nt
CCC(=O)Nc1nonc1-c1nc2ccccc2n1Cc1ccccc1 | 88 | 4 | 66 | -2 | 77 | 20
CC(=O)c1sc(NC(=O)C2(F)C(F)(F)C(F)(F)C(F)(F)C(F)(F)C2(F)F)nc1C | 45 | 90* | 12* | 8 | 54 | 100*
COc1cccc(C2=NOC(C(=O)NCc3ccco3)C2)c1 (stereo not drawn) | 73 | 5 | 36* | 5 | 95 | 0
CCOc1ccc(N2C(=O)c3ccc(C(=O)OCc4c(C)noc4C)cc3C2=O)cc1 | 42 | -2 | 36* | 2 | 72 | -8
CCOc1ccc2[nH]c(=O)c(CN(Cc3cccs3)C(CC)c3nnnn3C(C)(C)CC)cc2c1 (stereo not drawn) | 56 | 0 | 4.9* | -16 | 62 | 38
